In article PMC6018888 (Drug Design, Development and Therapy, 2018):

Key:
[1] = test system: urinary excretion of uric acid; test: Pharmacodynamics: urinary uric acid excretion; format: in vivo, human; conditions: for CLUR0–24 / FEUA0–24: mean (95% CI); for percent change from baseline in AeUR over 0–6 hours: non-Asian subjects
Procedure, shortened: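 Total-catch urine was collected at 6- or 12-h intervals from predose to 72 h after dosing on days 1 (fasted ≥10 h, no food 4 h postdose) and 12, and to 24 h on day 6 (fed). Urine uric acid, urine creatinine and serum creatinine were measured. CLUR0–24 = urinary uric acid amount ÷ urate AUC0–24. FEUA0–24 = CLUR0–24 ÷ creatinine clearance × 100.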

[2] = Verinurad plasma pharmacokinetics, Phase I single and multiple dose study; format: in vivo, human; conditions: for GMR AUC0–24 (day 6/day 1) / GMR AUC0–∞ (day 6/day 1) / GMR Cmax (day 6/day 1): fed (day 6) vs fasted (day 1); for Tmax: median (range); for AUC(0-t): AUC0–24, Japanese subjects; for half-life: t1/2, Japanese subjects
Procedure, shortened: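 Oral modified-release tablets were given once as a single dose on day 1 (fasted overnight ≥10 h) and day 6 (after a moderate-fat breakfast), then daily fed through day 12. Serial plasma was sampled to 72 h on days 1 and 12, to 24 h on day 6, and predose on days 8–11. Samples were stored at −70°C. Cmax and AUC0–24 came from noncompartmental analysis, with comparisons as geometric mean ratios.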

[3] = Japanese subjects, 15 mg multiple dose, fed
[4] = Japanese subjects, 15 mg single dose, fasted
[5] = Japanese subjects, 15 mg single dose, fed
[6] = Non-Asian subjects, 10 mg multiple dose, fed
[7] = Non-Asian subjects, 10 mg single dose, fasted
[8] = Non-Asian subjects, 10 mg single dose, fed
[9] = Japanese subjects, 2.5 mg single dose
[10] = Japanese subjects, 5 mg single dose
[11] = Japanese subjects, 10 mg single dose
[12] = Japanese subjects, 15 mg single dose
[13] = Japanese subjects, across the dose groups 2.5–15 mg, fed vs fasted
[14] = male, human, plasma, oral, 5 mg, 5 mg once daily multiple doses, fed, day 12, geometric mean (95% CI)
[15] = male, human, plasma, oral, 10 mg, 10 mg once daily multiple doses, fed, day 12, geometric mean (95% CI)
[16] = male, human, plasma, oral, 15 mg, 15 mg once daily multiple doses, fed, day 12, geometric mean (95% CI)
[17] = multiple verinurad 10 mg doses, fed

For CC(C)(Sc1ccncc1-c1ccc(C#N)c2ccccc12)C(=O)O [verinurad], the “percent change from baseline in AeUR, 0–6 hour interval” value (shortened to “percent change … 0–6 hour interval”) ([1]; Japanese subjects, 10 mg, day 12 (steady-state, fed)) was −33%, the “CLUR0–24” value [1, 3] was 23.9 (14.9–32.9) mL/min and the “FEUA0–24” value [1, 3] was 16.0 (10.7–21.2) %. For the same compound, the “CLUR0–24” value [1, 4] was 15.0 (6.40–23.6) mL/min, the “FEUA0–24” value [1, 4] was 14.5 (7.08–22.0) % and the “CLUR0–24” value [1, 5] was 12.1 (4.04–20.2) mL/min. For the same compound, the “FEUA0–24” value [1, 5] was 9.61 (2.96–16.3) %, the “percent change … 0–6 hour interval” value ([1]; Japanese subjects, 15 mg, day 1 (fasted)) was 77% and the “percent change … 0–6 hour interval” value ([1]; Japanese subjects, 15 mg, day 6 (fed)) was 49%. For the same compound, the “percent change … 0–6 hour interval” value ([1]; Japanese subjects, 15 mg, day 12 (steady-state, fed)) was 6%, the “CLUR0–24” value [1, 6] was 20.6 (13.7–27.4) mL/min and the “FEUA0–24” value [1, 6] was 13.2 (8.45–17.9) %. For the same compound, the “CLUR0–24” value [1, 7] was 15.3 (7.35–23.3) mL/min, the “FEUA0–24” value [1, 7] was 10.4 (4.84–16.0) % and the “CLUR0–24” value [1, 8] was 18.6 (8.95–28.2) mL/min. The “FEUA0–24” value [1, 8] was 11.7 (6.44–17.0) %, the “percent change from baseline in AeUR over 0–6 hours” value (“percent change … over 0–6 hours” below) ([1]; 10 mg, day 1) was 70% and the “percent change … over 0–6 hours” value ([1]; 10 mg, day 6) was 141%. The “percent change … over 0–6 hours” value ([1]; 10 mg, day 12) was -41%, the “AUC0–24 GMR, % (95% CI), Japanese/non-Asian” value ([2]; 10 mg multiple dose, fed) was 123 (93.0–162) % and the “AUC0–24 GMR, % (95% CI), Japanese/non-Asian, bodyweight normalized to 70 kg” value ([2]; 10 mg multiple dose, fed) was 96.9 (77.4–121) %. The “Cmax GMR, % (95% CI), Japanese/non-Asian” value ([2]; 10 mg multiple dose, fed) was 138 (112–171) %, the “Cmax GMR, % (95% CI), Japanese/non-Asian, bodyweight normalized to 70 kg” value ([2]; 10 mg multiple dose, fed) was 109 (94.4–126) % and the “AUC0–24 GMR, % (95% CI), Japanese/non-Asian” value ([2]; 10 mg single dose, fasted) was 134 (111–161) %. The “AUC0–24 GMR, % (95% CI), Japanese/non-Asian, bodyweight normalized to 70 kg” value ([2]; 10 mg single dose, fasted) was 106 (84.5–132) %, the “Cmax GMR, % (95% CI), Japanese/non-Asian” value ([2]; 10 mg single dose, fasted) was 199 (167–237) % and the “Cmax GMR, % (95% CI), Japanese/non-Asian, bodyweight normalized to 70 kg” value ([2]; 10 mg single dose, fasted) was 157 (132–187) %. The “AUC0–24 GMR, % (95% CI), Japanese/non-Asian” value ([2]; 10 mg single dose, fed) was 176 (137–227) %, the “AUC0–24 GMR, % (95% CI), Japanese/non-Asian, bodyweight normalized to 70 kg” value ([2]; 10 mg single dose, fed) was 139 (114–170) % and the “Cmax GMR, % (95% CI), Japanese/non-Asian” value ([2]; 10 mg single dose, fed) was 142 (107–189) %. The “Cmax GMR, % (95% CI), Japanese/non-Asian, bodyweight normalized to 70 kg” value ([2]; 10 mg single dose, fed) was 112 (88.5–143) %, the “GMR AUC0–24 (day 6/day 1)” value [2, 9] was 146 (101–211) % and the “GMR AUC0–∞ (day 6/day 1)” value [2, 9] was 131 (82.9–208) %. For the same compound, the “GMR Cmax (day 6/day 1)” value [2, 9] was 116 (105–128) %, the “Rac, accumulation ratio (day 12/day 6), AUC0–24” value ([2]; Japanese subjects, 2.5 mg, fed) was 1.06 (0.672–1.68) and the Tmax ([2]; Japanese subjects, 5 mg once daily multiple doses, fed, day 12) was 4.00 (2.00–10.0) h. For the same compound, the “GMR AUC0–24 (day 6/day 1)” value [2, 10] was 185 (121–283) %, the “GMR AUC0–∞ (day 6/day 1)” value [2, 10] was 173 (108–278) % and the “GMR Cmax (day 6/day 1)” value [2, 10] was 126 (89.1–179) %. The “Rac, accumulation ratio (day 12/day 6), Cmax” value (shortened to “Rac, accumulation ratio … Cmax”) ([2]; Japanese subjects, 5 mg, fed) was 1.24 (1.01–1.53), the “AUC0–24” value ([2]; Japanese subjects, 10 mg single dose, fasted, day 1, geometric mean (95% CI)) was 93.4 (74.2–118) ng·h/mL and the “GMR AUC0–24 (day 6/day 1)” value [2, 11] was 209 (172–253) %. For the same compound, the “GMR AUC0–∞ (day 6/day 1)” value [2, 11] was 197 (181–215) %, the “GMR Cmax (day 6/day 1)” value [2, 11] was 99.7 (85.1–117) % and the “Rac, accumulation ratio (day 12/day 6), AUC0–24” value ([2]; Japanese subjects, 10 mg, fed) was 0.886 (0.679–1.16). For the same compound, the “Rac, accumulation ratio … Cmax” value ([2]; Japanese subjects, 10 mg, fed) was 1.14 (0.774–1.64), the “AUC0–24” value ([2]; Japanese subjects, 15 mg single dose, fed, day 6, geometric mean (95% CI)) was 239 (137–416) ng·h/mL and the “GMR AUC0–24 (day 6/day 1)” value [2, 12] was 107 (89.1–128) %. For the same compound, the “GMR AUC0–∞ (day 6/day 1)” value [2, 12] was 100 (83.1–120) %, the “GMR Cmax (day 6/day 1)” value [2, 12] was 112 (90.6–139) % and the “Rac, accumulation ratio (day 12/day 6), AUC0–24” value ([2]; Japanese subjects, 15 mg, fed) was 1.20 (0.979–1.46). The “Rac, accumulation ratio … Cmax” value ([2]; Japanese subjects, 15 mg, fed) was 1.09 (0.823–1.44), the “effect of moderate-fat meal on plasma AUC0–∞ (increase)” value [2, 13] was 0%–97% and the “effect of moderate-fat meal on plasma Cmax (increase)” value [2, 13] was 0%–26%. The “AUC0–24” value ([2]; Japanese, 10 mg single dose, fasted, geometric least square mean) was 93.4 ng·h/mL, the Cmax ([2]; Non-Asian, 10 mg single dose, fed, geometric least square mean) was 15.4 ng/mL and the AUC(0-t) [2, 14] was 80.9 ng·h/mL. For the same compound, the Cmax ([2]; male, human, plasma, oral, 5 mg, Cmax, Japanese subjects, 5 mg once daily multiple doses, fed, day 12, geometric mean (95% CI)) was 11.5 ng/mL, the half-life [2, 14] was 7.85 h and the AUC(0-t) [2, 15] was 173 ng·h/mL. The Cmax ([2]; male, human, plasma, oral, 10 mg, Cmax, Japanese subjects, 10 mg once daily multiple doses, fed, day 12, geometric mean (95% CI)) was 24.9 ng/mL, the Tmax ([2]; male, human, plasma, oral, 10 mg, Tmax, Japanese subjects, 10 mg once daily multiple doses, fed, day 12) was 4.5 h and the half-life [2, 15] was 6.93 h. For the same compound, the AUC(0-t) [2, 16] was 286 ng·h/mL, the Cmax ([2]; male, human, plasma, oral, 15 mg, Cmax, Japanese subjects, 15 mg once daily multiple doses, fed, day 12, geometric mean (95% CI)) was 41.5 ng/mL and the half-life [2, 16] was 9.79 h. The “AUC higher in Japanese vs non-Asian subjects” value [2, 17] was 23% and the “Cmax higher in Japanese vs non-Asian subjects” value [2, 17] was 38%.
